In PubChem BioAssay AID1267 (The Scripps Research Institute Molecular Screening Center, 2008):
Among all 1,200 compounds or so, about 770 (64%) were called active. So high a share suggests a set chosen from earlier hits. The list is a sample of the results. Values without a mark were called inactive.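 The calls were made as follows: active = percent activation of the STAT3 luciferase reporter above a set limit taken from the earlier primary screen (cut at about 130% in these data); inactive = the rest.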

Experiment: enhancers of IL-6 STAT3 signaling – U3A cells, luciferase, luminescence, confirmation (AID 1267);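 also: 0% = background signal of medium plus substrate and 100% = median of IL-6 with DMSO wells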
Conditions: U3A STAT3-luciferase reporter, IL-6 potentiation, at 5.7 µM, active compounds read high, 100 means same as IL-6 alone, U3A cells lack STAT1
Method in brief: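 System: STAT1-null U3A cells carrying STAT3-luciferase reporter; Read-out: % potentiation versus median IL-6 plus DMSO wells, background-subtracted; Times: 1 h pretreatment, 6 h IL-6, 37 °C; Also added: IL-6 stimulus at 33 ng/mL final; Measured by: luminescence.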

Structure (SMILES)	potentiation (% of control)
Cc1cccc(C(=O)N2CCc3c([nH]c4ccccc34)C2CC(C)C)n1 (stereo not given)	159% (active)
CCOc1ccc(C2c3[nH]c4ccccc4c3CCN2Cc2cn(CC)nc2C)cc1 (stereo not given)	143% (active)
CCOC(=O)c1c(-c2cccc(C)c2)csc1NC(=O)c1c(-c2ccccc2)noc1C	122%
CSCCC(NC(=O)c1ccco1)C(=O)OCC(=O)Nc1ncc(Cl)c(C)c1Cl (stereo not given)	124%
O=c1[nH]c(CSc2ncc(-c3ccc(F)cc3)n2Cc2ccco2)nc2ccccc12	122%
O=C1CCCN1CCCNc1ncnc2c1[nH]c1ccccc12	144% (active)
CSc1nc2sc3c(c2c(=O)[nH]1)CCc1ccccc1-3	142% (active)
O=C(C1CCN(S(=O)(=O)Cc2ccccc2)CC1)N1CCCc2ccccc21	118%
Cc1ccc(/C=N/NC(=O)COc2ccccc2-c2ccccc2)cc1	135% (active)
Cc1nc(N=C(N)N)nc2c(C)cccc12	172% (active)
c1ccc(-c2cn3c(n2)CCc2ccc4cccnc4c2-3)cc1	139% (active)
CCOC(=O)CN(C)Cc1c[nH]c2ccccc12	157% (active)
C/C(=N\c1nc2ccccc2n1C)c1cc(Cl)ccc1O	118%
Cc1ccc(-c2cc(C(=O)Nc3nn[nH]n3)c3ccccc3n2)c(C)c1	121%
COc1ccc(NC(=O)ON=C2c3ccccc3-c3ccccc32)cc1	121%
COc1ccccc1C1C2=C(COC2=O)Nc2cc3c(cc21)OCO3 (stereo not given)	124%
COc1ccccc1-c1nnc(SCC(=O)N2CC(C)CC(C)C2)o1 (stereo not given)	117%
Cc1cccc(N(CC(=O)N=Nc2c(O)[nH]c3ccccc23)S(C)(=O)=O)c1C	129%
Cc1ccc(OCc2nnc(SC3CCc4ccccc4C3=O)n2C)cc1 (stereo not given)	151% (active)
Cc1ccc(C2=NN(C)c3nc4ccccc4n3C2)cc1	151% (active)
C=CCCC(=O)Nc1nc(C)c(-c2csc(Nc3ccc(Cl)cc3)n2)s1	135% (active)
COc1cccc(/C=C(/CC(=O)Nc2ccc(N3CCOCC3)cc2)c2nc3ccccc3s2)c1	146% (active)
CCOC(=O)N1CCN(CC(=O)Nc2cc(C)nn2-c2nc3ccccc3s2)CC1	140% (active)
N#Cc1c(C(F)(F)F)cc(-c2ccc(Cl)cc2)nc1SCC(=O)O	159% (active)
Cc1ccc(Nc2nc(-c3sc(NC(=O)c4ccccc4)nc3C)cs2)cc1	122%

Structure (SMILES)	potentiation (% of control)
Cc1nc2ccccc2cc1O	146% (active)
Cc1ccc(N=Nc2c(C)[nH]n(-c3ccccc3)c2=O)cc1	147% (active)
CCn1c(SCC(=O)N/N=C/C=C/c2ccccc2[N+](=O)[O-])nnc1-c1ccccc1	137% (active)
Cc1ccc(S(=O)(=O)Nc2nc3ccccc3nc2N2CCc3ccccc3C2)cc1	124%
NC(=O)CSc1c[nH]c2ccccc12	165% (active)
COc1ccc(C)cc1NC(=O)c1[nH]c(C)c(C(C)=O)c1C	144% (active)
N#Cc1ccccc1NC(=O)COc1c(Br)cc(Br)c2cccnc12	162% (active)
CC(C)CNC(=O)COC(=O)/C=C/c1ccccc1[N+](=O)[O-]	126%
COc1cccc(NC(=S)C(C#N)=C2N(C)c3ccccc3N2C)c1	122%
COc1nc(N=C(N)N)nc2c(C)cccc12	144% (active)
CC(=O)Nc1ccc(NC(=O)COc2ccccc2C(=O)Nc2cccc(Cl)c2Cl)cc1	143% (active)
CN1CCN(c2ccc([N+](=O)[O-])c(Sc3nc4ccccc4[nH]3)c2)CC1	107%
C/C(=N\NC(=O)CNc1cccc2ccccc12)c1ccc(Br)s1	98.2%
Oc1c(C=Nc2cccc3nsnc23)ccc2ccccc12	129%
Cn1cccc1C(=O)Nc1nccs1	132%
O=C(O)CS/C(=C\c1ccc(F)cc1)c1nc2ccccc2s1	132%
COC(=O)c1[nH]c2ccccc2c1NS(=O)(=O)c1ccc(OC)cc1OC	116%
COc1ccccc1N1CCN(C(=O)c2cc3c(-c4ccc(Cl)cc4)nn(C)c3s2)CC1	125%
COC(=O)c1[nH]c2ccccc2c1NC(=O)CN1CCCc2ccccc21	153% (active)
COc1ccccc1-c1nnc(NC(=O)c2ccc3ncsc3c2)o1	147% (active)
COc1cc(OC)cc(C(=O)N[C@H](C(=O)Nc2nc3ccccc3[nH]2)C(C)C)c1	108%
O=C(Nc1cc(C(F)(F)F)ccc1Cl)c1cc(C2CC2)on1	145% (active)
O=[N+]([O-])c1ccc(N2CCN(S(=O)(=O)c3ccc4ccccc4c3)CC2)cc1NCc1ccco1	123%
O=C(O)CSCc1nc2ccccc2s1	154% (active)
Cc1cccc(C(=O)Nc2nnc(Cc3c[nH]c4ccccc34)s2)c1	150% (active)

Structure (SMILES)	potentiation (% of control)
Cn1nc(-c2ccc(Cl)cc2)c2cc(C(=O)NCc3ccco3)sc21	153% (active)
COc1cc(NS(=O)(=O)c2ccc(N/C=C(\C=O)c3nc4cc(Cl)ccc4o3)cc2)nc(OC)n1	144% (active)
COc1ccc(C2c3[nH]c4ccccc4c3CCN2CCCn2cccn2)cc1C (stereo not given)	142% (active)
CCCCC(=O)Nc1nc(C)c(-c2csc(Nc3ccc(Cl)cc3)n2)s1	133%
CCOC(=O)C1CCN(c2ncnc3c2oc2ccc(Br)cc23)CC1	138% (active)
Fc1ccc2nc(-c3ccccc3)nc(SCc3nnc(-c4ccccc4)o3)c2c1	132%
C=CCn1c(-c2ccccc2OCC)n[nH]c1=S	178% (active)
CSc1nc(N(C)NC(=O)c2cccc(C)c2)c2ccccc2n1	112%
CCSc1nnc(-c2cc3c(s2)-c2ccccc2CC3)o1	162% (active)
COc1ccc(Cl)cc1NC(=O)c1oc(C)nc1C	147% (active)
Cc1ccc(NC(=O)c2cc([N+](=O)[O-])ccc2Cl)c(O)c1	158% (active)
COc1ccc(/C=N/Nc2ncnc3sc4c(c23)CCCC4)cc1O	114%
CCNCc1cc2cc(C)ccc2[nH]c1=O	120%
O=C(Cc1c[nH]c2ccccc12)OCCOC(=O)Cc1c[nH]c2ccccc12	121%
COc1ccc([N+](=O)[O-])cc1C1NN=C(c2cccc3ccccc23)S1 (stereo not given)	138% (active)
Oc1cccc2ccc(/C=C/c3ccc(Br)s3)nc12	169% (active)
OC(COc1ccc2ccccc2c1)CN1CCOCC1 (stereo not given)	157% (active)
COCCCNc1nc2c(-c3cccc(C(F)(F)F)c3)nnn2c2ccccc12	134% (active)
O=C(NCc1ccco1)c1cccn2c(=O)c3c4c(sc3nc12)CCCC4	128%
COC(=O)c1[nH]c2cccc(C)c2c1NC(=O)CN1CCCc2ccccc21	128%
CN1C(=O)/C(=C\c2cc(Br)cs2)c2ccccc21	190% (active)
Oc1cccc(C2c3[nH]c4ccccc4c3CCN2Cc2cnn(-c3ccccc3)c2)c1 (stereo not given)	137% (active)
Cc1csc2ncc(C(=O)N(Cc3ccccc3)c3ccccn3)c(=O)n12	111%
COc1ccc(-c2c3c(=O)n(C)c(=O)n(C)c3cn2-c2cccc(OC)c2)cc1	158% (active)
CCCS(=O)(=O)Nc1c(C(=O)O)[nH]c2ccccc12	170% (active)
